The source of these data is ChEMBL document CHEMBL3085652, “Synthesis and antiproliferative activity of α-branched α,β-unsaturated ketones” (2013).

Holding throughout (format): functional
One experiment concerns WiDr. As to the kind of experiment: Growth inhibition of human WiDr cells after 48 hrs by SRB assay. The procedure, abridged: (§1)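 Cells from an academic source, kept in 25 cm² flasks in RPMI 1640 with 5% heat-inactivated fetal calf serum. Dosing began day 1 after plating, in triplicate at several dilutions across […]. Vehicle controls got DMSO 0.25% v/v. After 48 h exposure, cells were fixed with ice-cold 50% w/v TCA for 60 min at 4 °C and stained by SRB. OD was read at 492 nm, corrected for medium-only background, and GI50 was derived from dose-response data.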
(The SRB assay estimates cell density from bound dye.)

The next experiment deals with SW1573. As to the kind of experiment: Growth inhibition of human SW1573 cells after 48 hrs by SRB assay. Particulars: SW1573, 48 h. The procedure, abridged: as §1
Another experiment concerns T47D. As to the kind of experiment: Growth inhibition of human T47D cells after 48 hrs by SRB assay. Summed up: as §1
Experiment [1] in a line: Growth inhibition of human HBL100 cells after 48 hrs by SRB assay. To be noted: HBL-100, 48 h. Summed up:
as §1

The next experiment concerns HeLa. The experiment can be described thus: Growth inhibition of human HeLa cells after 48 hrs by SRB assay. Summed up:
as §1

Each structure is given as a SMILES string. Where only a bound is given, the exact number is not on record here.

Usually GI50 stands for the concentration that inhibits growth by half. A lower GI50 goes with more potent growth inhibition. As to `O=C(/C(=C/C1CCCCC1)CCl)c1ccccc1`, the GI50 was 22 µM in the experiment with WiDr; 23 µM with SW1573; 29 µM with T47D; 22 µM in experiment [1]; 30 µM in the experiment on HeLa.

For the molecule `O=C(/C(=C/c1ccccc1)CCl)c1ccccc1`, the 50% growth inhibitory concentration (GI50) in the experiment with WiDr was determined as 18 µM; with SW1573 it was 3.6 µM; in the experiment on T47D, 18 µM; in experiment [1] it was 12 µM; in the experiment with HeLa, 23 µM.

In the case of `O=C(/C(=C/c1ccc(Cl)cc1)CCl)c1ccccc1`, the GI50 in the experiment with WiDr was 19 µM; in the experiment with SW1573 it was 3.9 µM; in the experiment on T47D, 17 µM; in experiment [1] it was 3.2 µM; in the experiment with HeLa, 22 µM.

With `O=C(/C(=C/c1ccc(Cl)cc1Cl)CCl)c1ccccc1`, the concentration for 50% growth inhibition (GI50) in the experiment on WiDr was 13 µM; in the experiment with SW1573 it was 3.8 µM; in the experiment on T47D, 6.3 µM; in experiment [1] it was 3.1 µM; with HeLa, 15 µM.

On to `O=C(/C(=C/C1CCCCC1)c1ccccc1)c1ccccc1`, for which the 50% growth inhibitory concentration (GI50) in the experiment on WiDr came to 34 µM; in the experiment on SW1573, 29 µM; in the experiment on T47D, 39 µM; in experiment [1], 57 µM; in the experiment on HeLa, 47 µM.

As to `O=C(/C(=C\C1CCCCC1)c1ccccc1)c1ccccc1`, the GI50 in the experiment with WiDr was determined as 64 µM; in the experiment with SW1573, 64 µM; in the experiment on T47D it was 74 µM; in experiment [1], 59 µM; with HeLa, 63 µM.

With `O=C(/C(=C\c1ccc(Cl)cc1Cl)c1ccccc1)c1ccccc1`, the GI50 was 46 µM in the experiment on WiDr; 41 µM with SW1573; 52 µM with T47D; more than 100 µM in experiment [1]; 47 µM in the experiment on HeLa.

Take `CC(=O)OC/C(=C\C1CCCCC1)C(=O)c1ccccc1`: the GI50 in the experiment on WiDr was 21 µM; with SW1573 it was 19 µM; in the experiment with T47D, 22 µM; in experiment [1] it was 21 µM; in the experiment on HeLa, 21 µM.

Take `CCC(/C=C(\COC(C)=O)C(=O)c1ccccc1)CC`: the 50% growth inhibitory concentration (GI50) with WiDr is 52 µM; with SW1573 it was 77 µM; in the experiment with T47D it was 89 µM; in experiment [1] it was more than 100 µM; in the experiment on HeLa, 50 µM.

For the molecule `CC(=O)OC/C(=C\c1ccccc1)C(=O)c1ccccc1`, the GI50 is 17 µM in the experiment on WiDr; 4.8 µM in the experiment with SW1573; 16 µM in the experiment with T47D; 17 µM in experiment [1]; 20 µM in the experiment with HeLa.

Take `C=C(C/C(=C\c1ccccc1)C(=O)c1ccccc1)C(=O)c1ccccc1`: the 50% growth inhibitory concentration (GI50) came out at 18 µM with WiDr; 3 µM with SW1573; 15 µM with T47D; 10 µM in experiment [1]; 19 µM in the experiment with HeLa.

With `CC(=O)OC/C(=C\c1ccc(Cl)cc1)C(=O)c1ccccc1`, the 50% growth inhibitory concentration (GI50) in the experiment with WiDr is 4.8 µM; in the experiment with SW1573 it was 2.6 µM; with T47D, 5.3 µM; in experiment [1], 2.3 µM; in the experiment with HeLa, 3.2 µM.

On to `C=C(C/C(=C\c1ccc(Cl)cc1)C(=O)c1ccccc1)C(=O)c1ccccc1`, for which the GI50 in the experiment with WiDr came out at 20 µM; in the experiment on SW1573, 6.1 µM; with T47D, 19 µM; in experiment [1], 17 µM; in the experiment on HeLa, 22 µM.

With `CC(=O)OC/C(=C\c1ccc(F)cc1)C(=O)c1ccccc1`, the 50% growth inhibitory concentration (GI50) came out at 13 µM in the experiment with WiDr; 4.2 µM with SW1573; 14 µM with T47D; 17 µM in experiment [1]; 25 µM with HeLa.

Consider `C=C(C/C(=C\c1ccc(F)cc1)C(=O)c1ccccc1)C(=O)c1ccccc1`, for which the GI50 was found to be 19 µM with WiDr; 3.5 µM in the experiment on SW1573; 15 µM in the experiment on T47D; 14 µM in experiment [1]; 18 µM in the experiment on HeLa.

Consider `CC(=O)OC/C(=C/c1ccccc1Cl)C(=O)c1ccccc1`, for which the GI50 with WiDr worked out at 22 µM; in the experiment with SW1573 it was 14 µM; in the experiment with T47D it was 19 µM; in experiment [1], 21 µM; in the experiment on HeLa it was 24 µM.

Consider `CC(=O)OC/C(=C\c1ccccc1Br)C(=O)c1ccccc1`, for which the 50% growth inhibitory concentration (GI50) in the experiment with WiDr amounted to 21 µM; in the experiment on SW1573, 14 µM; in the experiment on T47D, 17 µM; in experiment [1], 22 µM; with HeLa it was 20 µM.

With `CC(=O)OC/C(=C/c1ccccc1Br)C(=O)c1ccccc1`, the GI50 is 18 µM in the experiment with WiDr; 21 µM with SW1573; 18 µM in the experiment with T47D; 21 µM in experiment [1]; 19 µM in the experiment on HeLa.

Turning to `CC(=O)OC/C(=C\c1ccccc1F)C(=O)c1ccccc1`, the GI50 with WiDr was 19 µM; in the experiment with SW1573, 6.1 µM; with T47D, 18 µM; in experiment [1], 17 µM; in the experiment with HeLa, 22 µM.

Take `C=C(C/C(=C\c1ccccc1F)C(=O)c1ccccc1)C(=O)c1ccccc1`: the concentration for 50% growth inhibition (GI50) turned out to be 17 µM in the experiment with WiDr; 3.5 µM in the experiment with SW1573; 14 µM in the experiment with T47D; 15 µM in experiment [1]; 20 µM in the experiment on HeLa.

As for `CC(=O)OC/C(=C\c1ccc(Cl)cc1Cl)C(=O)c1ccccc1`, the GI50 with WiDr was found to be 14 µM; in the experiment on SW1573, 3.5 µM; in the experiment on T47D, 9.5 µM; in experiment [1], 3.1 µM; in the experiment on HeLa, 16 µM.

As to `CC(=O)OC/C(=C/c1ccc(Cl)cc1Cl)C(=O)c1ccccc1`, the GI50 in the experiment with WiDr amounted to 19 µM; in the experiment with SW1573 it was 22 µM; in the experiment on T47D it was 20 µM; in experiment [1] it was 23 µM; with HeLa it was 22 µM.

As for `CC(=O)OC/C(=C\c1ccc([N+](=O)[O-])cc1)C(=O)c1ccccc1`, the GI50 with WiDr was found to be 23 µM; with SW1573 it was 3.8 µM; in the experiment on T47D, 16 µM; in experiment [1], 10 µM; with HeLa it was 26 µM.

Consider `CC(=O)OC/C(=C/c1ccc([N+](=O)[O-])cc1)C(=O)c1ccccc1`, for which the GI50 worked out at 83 µM in the experiment with WiDr; 32 µM with SW1573; 36 µM in the experiment with T47D; 41 µM in experiment [1]; 36 µM in the experiment with HeLa.

For `CC(=O)OC/C(=C\c1ccccc1[N+](=O)[O-])C(=O)c1ccccc1`, the concentration for 50% growth inhibition (GI50) came out at 18 µM in the experiment on WiDr; 18 µM in the experiment with SW1573; 21 µM in the experiment on T47D; 26 µM in experiment [1]; 25 µM with HeLa.

For the molecule `CC(=O)OC/C(=C/c1ccccc1[N+](=O)[O-])C(=O)c1ccccc1`, the GI50 is more than 100 µM in the experiment with WiDr; more than 100 µM with SW1573; 52 µM with T47D; more than 100 µM in experiment [1]; 78 µM with HeLa.

As for `C=C(C/C(=C\c1ccc(OC)cc1)C(=O)c1ccccc1)C(=O)c1ccccc1`, the GI50 is 0.47 µM in the experiment on WiDr; 0.45 µM in the experiment with SW1573; 0.37 µM in the experiment with T47D; 0.53 µM in experiment [1]; 0.32 µM in the experiment on HeLa.

For the molecule `O=C(OC/C(=C\C1CCCCC1)C(=O)c1ccccc1)c1ccccc1`, the GI50 in the experiment on WiDr is 19 µM; in the experiment on SW1573, 17 µM; in the experiment with T47D it was 20 µM; in experiment [1], 23 µM; in the experiment with HeLa, 24 µM.

As for `O=C(OC/C(=C\c1ccc(Cl)cc1Cl)C(=O)c1ccccc1)c1ccccc1`, the GI50 worked out at 17 µM with WiDr; 3.3 µM in the experiment on SW1573; 17 µM with T47D; 3.1 µM in experiment [1]; 20 µM in the experiment with HeLa.

As for `O=C(OC/C(=C/c1ccc(Cl)cc1Cl)C(=O)c1ccccc1)c1ccccc1`, the GI50 worked out at 8.7 µM with WiDr; 29 µM in the experiment with SW1573; 5.4 µM in the experiment with T47D; 26 µM in experiment [1]; 8.3 µM in the experiment with HeLa.

For `O=C(OC/C(=C\c1ccccc1[N+](=O)[O-])C(=O)c1ccccc1)c1ccccc1`, the 50% growth inhibitory concentration (GI50) stood at 18 µM with WiDr; 4.3 µM in the experiment on SW1573; 16 µM with T47D; 3.9 µM in experiment [1]; 22 µM with HeLa.

As to `O=C(OC/C(=C/c1ccccc1[N+](=O)[O-])C(=O)c1ccccc1)c1ccccc1`, the GI50 with WiDr is 21 µM; in the experiment with SW1573 it was more than 100 µM; in the experiment on T47D it was 18 µM; in experiment [1] it was more than 100 µM; in the experiment with HeLa, 30 µM.

As for `CC(=O)OC/C(=C\C1CCCCC1)C(=O)c1ccc(Cl)cc1`, the GI50 with WiDr came out at 21 µM; with SW1573 it was 18 µM; in the experiment with T47D, 18 µM; in experiment [1], 31 µM; in the experiment with HeLa, 24 µM.

As to `CC(=O)OC/C(=C\c1ccc(Cl)cc1)C(=O)c1ccc(Cl)cc1`, the concentration for 50% growth inhibition (GI50) in the experiment with WiDr amounted to 18 µM; with SW1573, 3.4 µM; in the experiment with T47D it was 5.4 µM; in experiment [1], 4 µM; in the experiment with HeLa, 19 µM.

Consider `CC(=O)OC/C(=C/c1ccc(Cl)cc1)C(=O)c1ccc(Cl)cc1`, for which the 50% growth inhibitory concentration (GI50) amounted to 17 µM in the experiment with WiDr; 5.3 µM with SW1573; 12 µM in the experiment with T47D; 16 µM in experiment [1]; 5.7 µM with HeLa.

On to `C=C(C/C(=C\c1ccc(Cl)cc1)C(=O)c1ccc(Cl)cc1)C(=O)c1ccc(Cl)cc1`, for which the GI50 came to 24 µM in the experiment with WiDr; 5.3 µM in the experiment on SW1573; 17 µM in the experiment with T47D; 16 µM in experiment [1]; 21 µM with HeLa.

For `CC(=O)OC/C(=C\c1ccc(Cl)cc1Cl)C(=O)c1ccc(Cl)cc1`, the 50% growth inhibitory concentration (GI50) in the experiment on WiDr turned out to be 8.1 µM; in the experiment with SW1573 it was 3.4 µM; with T47D, 5.2 µM; in experiment [1], 3.2 µM; in the experiment with HeLa, 4.6 µM.

On to `CC(=O)OC/C(=C/c1ccc(Cl)cc1Cl)C(=O)c1ccc(Cl)cc1`, for which the GI50 in the experiment with WiDr was determined as 20 µM; with SW1573 it was 21 µM; with T47D it was 20 µM; in experiment [1], 22 µM; in the experiment on HeLa, 19 µM.
